Measured values collected from several papers.
Lines come from different studies, so protocols differ.
SLC22A8: Organic anion transporter 3 (SLC22A8, Homo sapiens, UniProt Q8TCC7)
CDK4 with cyclin D1: Cyclin-dependent kinase 4, with cyclin D1 (CDK4, Homo sapiens, UniProt P11802)
OSBP: Oxysterol-binding protein 1 (OSBP, Homo sapiens, UniProt P22059)

SMILES	target	test	test system	setting	quantity	value
CSC[C@H]1O[C@@H](n2cnc3c(N)ncnc32)[C@H](O)[C@@H]1O	tapT (Escherichia coli, UniProt Q47319)	binding, ITC	–	–	Kd	150 µM
CN(C)C(=O)c1cc2cnc(Nc3ccc(C(=O)NCCCCCCOc4cccc5c4C(=O)N(C4CCC(=O)NC4=O)C5=O)cc3)nc2n1C1CCCC1 (centres unmarked)	Cyclin-dependent kinase 4 (CDK4, Homo sapiens, UniProt P11802)	binding, competition with immobilised ligand	–	–	Kd	< 0.2 µM
C[S+](CC[C@H](N)C(=O)O)C[C@H]1O[C@@H](n2cnc3c(N)ncnc32)[C@H](O)[C@@H]1O (some centres unmarked)	tapT (Escherichia coli, UniProt Q47319, D137A)	binding, ITC	–	–	Kd	590 µM
Nc1nc2c(ncn2[C@@H]2O[C@H](COP(=O)(O)OP(=O)(O)OP(=O)(O)O)[C@@H](O)[C@H]2O)c(=O)[nH]1	GTPase KRas (KRAS, Homo sapiens, UniProt P01116, Q61H)	binding	–	–	Kd	0.118 µM
C=CC(=O)N1C[C@H](Nc2ncnc3[nH]ccc23)CC[C@@H]1C	SLC22A8	transporter uptake, inhibitor	HEK293	pH 7.4	Ki	41 µM
CN(C)C(=O)c1cc2cnc(Nc3cc(C(F)(F)F)c(-c4ccc5c(=O)cc(N6CCOCC6)oc5c4)cn3)nc2n1C1CCCC1	CDK4 with cyclin D1	enzyme activity, inhibitor, radiometric	–	–	IC50	> 10 µM
CCOc1ccc(C(=O)CC(SCc2ccccc2)C(=O)O)cc1 (centres unmarked)	OSBP	ligand displacement, FP	–	–	Ki	> 1000 µM
CN(C)C(=O)c1cc2cnc(Nc3cc(C(=O)O)cc(-c4cccc5c(=O)cc(N6CCOCC6)oc45)c3)nc2n1C1CCCC1	CDK4 with cyclin D1	enzyme activity, inhibitor, radiometric	–	–	IC50	> 10 µM
CCOc1ccc(C(=O)CC(SCc2ccc(OC)cc2)C(=O)O)cc1 (centres unmarked)	OSBP	ligand displacement, FP	–	–	Ki	549 µM
CN(C)C(=O)c1cc2cnc(Nc3cc(C(=O)O)cc(-c4ccc5c(=O)cc(N6CCOCC6)oc5c4)c3)nc2n1C1CCCC1	CDK4 with cyclin D1	enzyme activity, inhibitor, radiometric	–	–	IC50	7.85 µM
CCOc1ccc(C(=O)CC(SCc2ccc(Cl)cc2)C(=O)OC)cc1 (centres unmarked)	OSBP	ligand displacement, FP	–	–	Ki	> 1000 µM
CN(C)C(=O)c1cc2cnc(Nc3cccc(-c4cccc5c(=O)cc(N6CCOCC6)oc45)c3)nc2n1C1CCCC1	CDK4 with cyclin D1	enzyme activity, inhibitor, radiometric	–	–	IC50	0.336 µM
O=C(O)c1ccc2nc(-c3cc(Cl)cc(Cl)c3)oc2c1	SLC22A8	transporter uptake, inhibitor	HEK293	pH 7.4	Ki	2.36 µM
CCOc1ccc(C(=O)CC(SCc2ccc(Br)cc2)C(=O)O)cc1 (centres unmarked)	OSBP	ligand displacement, FP	–	–	Ki	459 µM
